Measured values from article PMC9894006 (Journal of Insect Science, 2023).
“And” between values parts separate entries of the source, which are not always exact repeats. Identical values can stand only once. Values belong to the compound of their own block, whether it stands above or below them.

Tests used:
[1] = biological target: T1, recombinant BodoOBP10 (Bradysia odoriphaga, UniProt A0A2S0X9G4); assay: Binding curve of the fluorescence reporter 1-NPN
T1 sequence (A0A2S0X9G4 20-144): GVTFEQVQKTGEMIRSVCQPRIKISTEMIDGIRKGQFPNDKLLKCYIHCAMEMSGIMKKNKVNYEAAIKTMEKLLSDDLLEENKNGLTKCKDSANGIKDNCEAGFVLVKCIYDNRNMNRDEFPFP
How it was run: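 Recombinant BodoOBP10 was expressed in E. coli BL21(DE3) from pBM30 with 0.5 mM IPTG for 12 h at 28°C. Inclusion bodies were solubilised in 50 mM Tris pH 6.8 with 0.2% Triton X-100 and 6 M guanidine HCl. Protein was Ni-affinity purified and the His tag removed by enterokinase. Protein stock was 2 µM in 20 mM Tris-HCl pH 7.4; 1-NPN stock was 1 mM in methanol. Ex 337 nm, em 350–500 nm, 10-nm slit; triplicate means.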

[2] = tested on: antennae of B. odoriphaga adult females; assay: Electroantennogram; set-up: species or system Bradysia odoriphaga; conditions: odorant at 10 μg/μL, adult females 12 h after emergence
How it was run: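 30 nL of 6 μg/μL dsOBP10 or dsGFP was injected into one-day-old pupal abdomens; knockdown was checked by RT-qPCR in triplicate. Antennae of females 12 h post-emergence were detached, base on reference and tip on recording glass electrodes. Stimulus was 10 μl of a 10 μg/μL sulfur volatile on filter paper, pipetted after 10 s. Hexane control was given before and after. Ten replicates; one-way ANOVA with Tukey, means ± SE.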

[3] = tested on: antennae of adult B. odoriphaga; conditions: ref Yang et al. 2019; cited from earlier work
[4] = tested on: B. odoriphaga females; conditions: ref Yang et al. 2019; cited from earlier work
[5] = biological target: T1, recombinant BodoOBP10; assay: Competitive fluorescence binding assay with 1-NPN as reporter; conditions: competitive dissociation constant from IC50, 1-NPN reporter
How it was run: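 Refolded, Ni-purified, tag-cleaved BodoOBP10 (2 µM stock, 20 mM Tris-HCl pH 7.4) was titrated with test compounds (1 mM methanol stocks) displacing the 1-NPN reporter. Ex 337 nm, em 350–500 nm. IC50 is the ligand concentration halving initial fluorescence. Ki = [IC50]/(1 + [1-NPN]/K1-NPN), using free 1-NPN and the protein/1-NPN dissociation constant. Triplicate means.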

[6] = tested on: male B. odoriphaga; conditions: ref Li et al. 2008; cited from earlier work

Structure (SMILES): c1ccc(Nc2cccc3ccccc23)cc1 [1-NPN, N-phenyl-1-naphthylamine]
Ki [1]: 0.78 µM

Structure (SMILES): C=CCSSCC=C [Diallyl disulfide]
EAG response in dsOBP10-injected insects compared with control (dsGFP-injected) [2]: significantly reduced
EAG response in dsOBP10-injected insects compared with control (dsGFP-injected) ([2]; listed as diallyl disulﬁde): reduced
EAG responses / antennal preference of B. odoriphaga adults [3]: stimulate the EAG responses
female oviposition [4]: stimulate female oviposition
Ki [5]: 8.01 µM and < 10 µM

Ki [5]: > 50 µM
Structure (SMILES): CCCCCCCCCCCCCCCCC [n- Heptadecane, n-Heptadecane]
behavioral responses in male B. odoriphaga [6]: can lead to behavioral responses
